Data from paper PMC9669183 (British journal of pharmacology, 2022).
Where “and” joins values, the source holds several entries; their conditions need not be identical. Equal values may be shown once. Read-outs that look alike come from different tables or passages of the source.

Legend:
α1β2γ2L GABAAR [1] = target: T1, α1β2γ2L GABAAR (Rattus norvegicus, UniProt P18508+P62813+P63138, INS375LLRMFSFK); format: cell-based; conditions: for potentiation of the response to low GABA (% of control): 50 μM α7-PAM, 2-5 μM GABA (PA<0.10), 100% = no effect, mean±SEM; for free energy change (ΔG) towards stabilizing the active state: co-agonist concerted transition model
α1β2γ2L GABAAR [2] = target: T1, α1β2γ2L GABAAR; test: Drug combination; format: cell-based
α1β3γ2L GABAAR [3] = target: T2, α1β3γ2L GABAAR (Homo sapiens, UniProt P14867+P18507+P28472); format: binding; conditions: for direct effect on fluorescence from α1β3γ2L-bound Gzn-OG (orthosteric site): 3-100 μM α7-PAM, no GABA
α1β2γ2L GABAAR [4] = target: T1, α1β2γ2L GABAAR; test: Direct activation, two-electrode voltage clamp in Xenopus oocytes; format: cell-based; conditions: 50 μM α7-PAM; n=5 oocytes/drug; mean±SEM
α1β2γ2L GABAAR [5] = target: T1, α1β2γ2L GABAAR; test: Modulation of steady-state response to saturating GABA, Xenopus oocytes; format: cell-based; conditions: 50 μM α7-PAM; 1 mM GABA
α1β2γ2L GABAAR [6] = target: T1, α1β2γ2L GABAAR; test: Potentiation of receptors activated by allosteric agonists; format: cell-based
α1(Q241L)β2γ2L GABAAR = α1(Q241L)β2γ2L GABAAR (Rattus norvegicus, UniProt P18508+P62813+P63138, INS375LLRMFSFK/Q268L); test: Potentiation of low GABA response, mutant receptor in oocytes; format: cell-based; conditions: 50 μM; low GABA PA<0.10; mean±SEM
α1β2(N265M)γ2L GABAAR = α1β2(N265M)γ2L GABAAR (Rattus norvegicus, UniProt P18508+P62813+P63138, INS375LLRMFSFK/N289M); test: as above; format: cell-based; conditions: 50 μM; low GABA PA<0.10; mean±SEM
α1β2(M286W)γ2L GABAAR = α1β2(M286W)γ2L GABAAR (Rattus norvegicus, UniProt P18508+P62813+P63138, INS375LLRMFSFK/M310W); test: as above; format: cell-based; conditions: 50 μM; low GABA PA<0.10; mean±SEM
α1(L232C)β2γ2L GABAAR = α1(L232C)β2γ2L GABAAR (Rattus norvegicus, UniProt P18508+P62813+P63138, INS375LLRMFSFK/L258C); test: as above; format: cell-based; conditions: 50 μM; low GABA PA<0.10; mean±SEM
α1(M236C)β2γ2L GABAAR = α1(M236C)β2γ2L GABAAR (Rattus norvegicus, UniProt P18508+P62813+P63138, INS375LLRMFSFK/M262C); test: as above; format: cell-based; conditions: 50 μM; low GABA PA<0.10; mean±SEM
α1(A291W)β2γ2L GABAAR = α1(A291W)β2γ2L GABAAR (Rattus norvegicus, UniProt P18508+P62813+P63138, A317W/INS375LLRMFSFK); test: as above; format: cell-based; conditions: 50 μM; low GABA PA<0.10; mean±SEM
α1β2γ2L(S280C) GABAAR = α1β2γ2L(S280C) GABAAR (Rattus norvegicus, UniProt P18508+P62813+P63138, INS375LLRMFSFK/S318C); test: as above; format: cell-based; conditions: 50 μM; low GABA PA<0.10; mean±SEM
α1β2γ2L(I242C) GABAAR = α1β2γ2L(I242C) GABAAR (Rattus norvegicus, UniProt P18508+P62813+P63138, I280C/INS375LLRMFSFK); test: as above; format: cell-based; conditions: 50 μM; low GABA PA<0.10; mean±SEM
α1β2γ2L(L246C) GABAAR = α1β2γ2L(L246C) GABAAR (Rattus norvegicus, UniProt P18508+P62813+P63138, INS375LLRMFSFK/L284C); test: as above; format: cell-based; conditions: 50 μM; low GABA PA<0.10; mean±SEM
α1β3γ2L GABAAR [7] = target: T2, α1β3γ2L GABAAR; test: Potentiation of low GABA response, oocytes; format: cell-based; conditions: 50 μM; low GABA PA<0.10; mean±SEM
α1β3(M227C)γ2L GABAAR = α1β3(M227C)γ2L GABAAR (Homo sapiens, UniProt P14867+P18507+P28472, M252C); test: Potentiation of low GABA response, mutant receptor in oocytes; format: cell-based; conditions: 50 μM; low GABA PA<0.10; mean±SEM
α1β3(L231C)γ2L GABAAR = α1β3(L231C)γ2L GABAAR (Homo sapiens, UniProt P14867+P18507+P28472, L256C); test: as above; format: cell-based; conditions: 50 μM; low GABA PA<0.10; mean±SEM
α4β2δ GABAA receptor = α4β2δ GABAA receptor (Homo sapiens, UniProt O14764+P47870+P48169); test: Effect on α4β2δ receptor during long drug applications, oocytes; format: cell-based
Sequence of α4β2δ GABAA receptor (P48169 36-554): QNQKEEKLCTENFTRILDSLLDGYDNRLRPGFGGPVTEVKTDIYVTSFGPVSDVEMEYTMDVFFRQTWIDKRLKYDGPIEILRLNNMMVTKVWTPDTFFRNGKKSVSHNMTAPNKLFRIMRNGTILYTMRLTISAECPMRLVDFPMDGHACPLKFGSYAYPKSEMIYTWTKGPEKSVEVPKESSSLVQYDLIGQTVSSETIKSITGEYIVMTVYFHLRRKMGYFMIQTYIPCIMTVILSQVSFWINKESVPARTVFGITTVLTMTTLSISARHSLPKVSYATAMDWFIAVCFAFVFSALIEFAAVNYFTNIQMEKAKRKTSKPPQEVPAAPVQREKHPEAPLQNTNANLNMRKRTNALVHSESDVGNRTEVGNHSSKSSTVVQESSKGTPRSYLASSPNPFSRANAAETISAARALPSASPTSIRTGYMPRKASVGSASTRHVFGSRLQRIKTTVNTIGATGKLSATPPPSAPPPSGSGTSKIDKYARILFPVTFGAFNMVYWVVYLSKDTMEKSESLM
Sequence of α4β2δ GABAA receptor (P47870 25-512 limits assumed): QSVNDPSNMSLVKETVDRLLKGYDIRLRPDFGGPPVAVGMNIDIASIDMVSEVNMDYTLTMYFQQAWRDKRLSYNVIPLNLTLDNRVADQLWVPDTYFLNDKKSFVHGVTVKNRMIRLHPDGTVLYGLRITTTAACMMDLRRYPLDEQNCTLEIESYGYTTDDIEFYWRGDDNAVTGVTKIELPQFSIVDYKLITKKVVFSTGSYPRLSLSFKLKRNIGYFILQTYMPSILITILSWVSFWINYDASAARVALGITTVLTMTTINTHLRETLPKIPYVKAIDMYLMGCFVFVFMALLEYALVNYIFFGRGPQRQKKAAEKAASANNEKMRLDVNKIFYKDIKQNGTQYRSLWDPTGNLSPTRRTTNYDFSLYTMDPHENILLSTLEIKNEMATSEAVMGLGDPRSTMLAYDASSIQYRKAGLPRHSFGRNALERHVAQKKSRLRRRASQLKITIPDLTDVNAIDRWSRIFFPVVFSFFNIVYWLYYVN
Sequence of α4β2δ GABAA receptor (O14764 25-452): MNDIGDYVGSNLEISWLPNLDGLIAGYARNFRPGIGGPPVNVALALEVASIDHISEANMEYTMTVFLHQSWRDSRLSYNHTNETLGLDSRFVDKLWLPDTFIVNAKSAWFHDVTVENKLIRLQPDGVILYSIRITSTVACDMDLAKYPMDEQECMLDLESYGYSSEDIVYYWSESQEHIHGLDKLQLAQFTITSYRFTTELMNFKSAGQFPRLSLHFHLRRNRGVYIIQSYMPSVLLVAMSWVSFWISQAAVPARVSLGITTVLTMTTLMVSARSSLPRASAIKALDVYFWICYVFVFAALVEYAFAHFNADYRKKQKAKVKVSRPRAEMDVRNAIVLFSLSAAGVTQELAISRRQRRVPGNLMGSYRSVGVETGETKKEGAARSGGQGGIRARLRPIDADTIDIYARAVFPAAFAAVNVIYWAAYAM
Procedure, shortened: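 Human α4β2δ GABAA receptors were expressed in Xenopus laevis oocytes by injecting 3.5-6 ng total cRNA per oocyte. Oocytes were held 1-2 days in ND96 (pH 7.4) with Na pyruvate and antibiotics. Currents were recorded by two-electrode voltage clamp.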

[8] = system: binary αβ GABAA receptors (α1β2, α1β3); test: Potentiation of binary αβ receptors compared with ternary αβγ, oocytes; format: cell-based
α4β2 nicotinic receptor = conditions: at high μM concentrations; ref Arias et al., 2011; Timmermann et al., 2007; cited from earlier work
α3β4 nicotinic receptor = conditions: at high μM concentrations; ref Arias et al., 2011; Timmermann et al., 2007; cited from earlier work
[9] = c 0.804, KR,PNU-120596 constrained to 10 μM
[10] = c 0.804, KR,PNU-120596 constrained to 50 μM
[11] = c 0.804, KR,PNU-120596 constrained to 100 μM

## NCCCC(=O)O [GABA, γ-aminobutyric acid]
α1β2γ2L GABAAR [1]; 2-5 μM GABA (EC6-7)
  PA of response to GABA alone: 0.05-0.06
α1β2γ2L GABAAR [2]; 0.5 μM GABA, n=5
  PA of response to GABA alone: 0.039±0.013

## O=C(Nc1cc(Cl)ccc1O)Nc1cc(C(F)(F)F)ccc1Cl [NS-1738, N-(5-Cl-2-hydroxyphenyl)-N’-[2-Cl-5-(trifluoromethyl)phenyl]-urea]
α1β3γ2L GABAAR [3]; 100 μM α7-PAM
  decrease in GABA Ki between 0 (control) and 100 μM α7-PAM: 25 fold
α1β3γ2L GABAAR [3]
  direct effect on fluorescence from α1β3γ2L-bound Gzn-OG (orthosteric site): do not modify fluorescence
α1β2γ2L GABAAR [4]
  direct activation: response as % of the peak response to 1 mM GABA+50 μM propofol: 0.86±0.51%
α1β2γ2L GABAAR [1]
  potentiation of the response to low GABA (% of control): 383±38 % of control
  free energy change (ΔG) towards stabilizing the active state: -1.29 kcal/mol
α1β2γ2L GABAAR [5]
  steady-state response to saturating GABA in presence of α7-PAM (% of control): 44±8 % of control
α1β2γ2L GABAAR [2]; 0.5 μM GABA+20 μM NS-1738
  PA of response to GABA+NS-1738: 0.153±0.043
α1β2γ2L GABAAR [2]; 50 μM α7-PAM, R(+)-etomidate
  observed PA in the presence of R(+)-etomidate+α7-PAM: 0.068±0.022
  predicted PA for R(+)-etomidate+α7-PAM, distinct site model: 0.253±0.055
  predicted PA for R(+)-etomidate+α7-PAM, same site model: 0.007±0.002
α1β2γ2L GABAAR [2]; 0.1-0.5 μM GABA+10 μM NS-1738, 5 oocytes
  PA of response to low GABA+NS-1738: 0.084±0.028
α1β2γ2L GABAAR [6]; 50 μM α7-PAM, 10 μM propofol
  potentiation of currents elicited by propofol (% of control): 145±11 % of control
α1β2γ2L GABAAR [6]; 50 μM α7-PAM, 1 mM phenobarbital, n=5
  potentiation of the response to phenobarbital (% of control): 431±52 % of control
α1β2γ2L GABAAR [6]; 50 μM α7-PAM, 2-4 μM R(+)-etomidate
  potentiation of the peak response to R(+)-etomidate (% of control): 125±8 % of control
α1(Q241L)β2γ2L GABAAR
  Potentiation (% of control), α1(Q241L)β2γ2L: 491 ± 45% of control
α1β2(N265M)γ2L GABAAR
  Potentiation (% of control), α1β2(N265M)γ2L: 426 ± 61% of control
α1β2(M286W)γ2L GABAAR
  Potentiation (% of control), α1β2(M286W)γ2L: 613 ±91% % of control
α1(L232C)β2γ2L GABAAR
  Potentiation (% of control), α1(L232C)β2γ2L: 357 ± 55% of control
α1(M236C)β2γ2L GABAAR
  Potentiation (% of control), α1(M236C)β2γ2L: 181 ± 15% % of control
α1(A291W)β2γ2L GABAAR
  Potentiation (% of control), α1(A291W)β2γ2L: 199 ± 22% % of control
α1β2γ2L(S280C) GABAAR
  Potentiation (% of control), α1β2γ2L(S280C): 344 ± 60% of control
α1β2γ2L(I242C) GABAAR
  Potentiation (% of control), α1β2γ2L(I242C): 376 ±35% of control
α1β2γ2L(L246C) GABAAR
  Potentiation (% of control), α1β2γ2L(L246C): 262 ± 25% of control
α1β3γ2L GABAAR [7]
  Potentiation (% of control), α1β3γ2L: 301 ± 12% of control
α1β3(M227C)γ2L GABAAR
  Potentiation (% of control), α1β3(M227C)γ2L: 322 ± 40% of control
α1β3(L231C)γ2L GABAAR
  Potentiation (% of control), α1β3(L231C)γ2L: 217 ± 36% of control
α4β2δ GABAA receptor
  effect on the α4β2δ receptor: inhibited
[8]
  magnitude of potentiation in binary αβ vs ternary αβγ receptors: similar
α4β2 nicotinic receptor
  effect on the heteromeric α4β2 nicotinic receptor: inhibit
α3β4 nicotinic receptor
  effect on the heteromeric α3β4 nicotinic receptor: inhibit

## COc1cc(OC)c(NC(=O)Nc2cc(C)on2)cc1Cl [PNU-120596, N-(5-Cl-2,4-dimethoxyphenyl)-N’-(5-methyl-3-isoxazolyl)-urea]
α1β3γ2L GABAAR [3]; 3-10 μM α7-PAM
  shift in GABA F/Fo curves: Leftward shift
α1β3γ2L GABAAR [3]
  direct effect on fluorescence from α1β3γ2L-bound Gzn-OG (orthosteric site): do not modify fluorescence
α1β2γ2L GABAAR [4]
  direct activation: response as % of the peak response to 1 mM GABA+50 μM propofol: 0.38±0.09%
α1β2γ2L GABAAR [1]
  potentiation of the response to low GABA (% of control): 133±11 % of control
  free energy change (ΔG) towards stabilizing the active state: -0.26 ± 0.04 kcal/mol and -0.26 kcal/mol
α1β2γ2L GABAAR [1]; coapplied with low GABA (PA=0.05-0.13)
  potentiation EC50 (Hill equation): the fits did not converge
α1β2γ2L GABAAR [5]
  steady-state response to saturating GABA in presence of α7-PAM (% of control): 90±2 % of control
α1β2γ2L GABAAR [2]; 0.1-0.5 μM GABA+10 μM NS-1738+50 μM PNU-120596, 5 oocytes
  PA of response to low GABA+NS-1738 with PNU-120596 coapplied: 0.074±0.024
α1β2γ2L GABAAR [2]; [9]
  predicted PA for GABA+NS-1738+PNU-120596, distinct site model: 0.114
  predicted PA for GABA+NS-1738+PNU-120596, same site model: 0.047
α1β2γ2L GABAAR [2]; [10]
  predicted PA for GABA+NS-1738+PNU-120596, distinct site model: 0.103
  predicted PA for GABA+NS-1738+PNU-120596, same site model: 0.065
α1β2γ2L GABAAR [2]; [11]
  predicted PA for GABA+NS-1738+PNU-120596, distinct site model: 0.097
  predicted PA for GABA+NS-1738+PNU-120596, same site model: 0.073

## CCOC(=O)c1cncn1[C@H](C)c1ccccc1 [R(+)-etomidate, R-1-(1-ethylphenyl)imidazole-5-ethyl ester]
α1β2γ2L GABAAR [6]; 2-4 μM R(+)-etomidate
  PA of response to R(+)-etomidate alone: 0.053±0.015 and 0.041±0.013

## CC(C)c1cccc(C(C)C)c1O [propofol]
α1β2γ2L GABAAR [6]; 10 μM propofol
  PA of currents elicited by propofol alone: 0.06-0.07
